The text below walks through data of ChEMBL document CHEMBL3259611, “Suppression of inflammatory responses by handelin, a guaianolide dimer from Chrysanthemum boreale, via downregulation of NF-κB signaling and pro-inflammatory cytokine production” (J Nat Prod, 2014).

Assay [1] deals with Transcription factor p65 (Mus musculus) (UniProt Q04207). Briefly: Inhibition of LPS-induced NF-kappaB p65 binding to DNA in mouse RAW264.7 cells at 10 to 40 uM after 1.5 hrs by spectrophotometry. In kind it is cell-based.
The subject of assay [2] is RAW264.7. In words: Antiinflammatory activity in mouse RAW264.7 cells assessed as inhibition of LPS-induced iNOS mRNA expression at 20 uM after 5 hrs by RT-PCR analysis relative to control. In kind it is functional. An outline of the steps:
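RAW 264.7 cells exposed to 1 μg/mL LPS with or without compound for 5 h. Total RNA was analysed by RT-PCR: 25−30 cycles with annealing at 55 °C. Products were separated on 2% agarose gel with SYBR-Safe staining. Experiments in triplicate.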

The test system of assay [3] is RAW264.7. In words: Antiinflammatory activity in mouse RAW264.7 cells assessed as inhibition of LPS-induced nitric oxide production at 40 uM administered 30 mins prior to LPS challenge measured after 20 hrs by Griess assay relative to control. In kind it is functional. Put shortly:
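RAW 264.7 cells at 3 × 10^5 cells/mL in phenol red-free 10% FBS DMEM, pretreated for 30 min, then given 1 μg/mL LPS for 20 h. Nitrite in the medium was read by Griess reaction at 540 nm against a sodium nitrite standard curve. % inhibition was calculated versus vehicle control, and IC50 by nonlinear regression. Mean ± SD of triplicates.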

Assay [4] relates to RAW264.7. In words: Antiinflammatory activity in mouse RAW264.7 cells assessed as inhibition LPS-induced IL-1beta mRNA expression at 10 uM after 4 hrs by RT-PCR analysis relative to control. In kind it is functional. Put shortly: (§1)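 RAW 264.7 cells stimulated with LPS (1 μg/mL) with or without compound for 4 h. Total RNA was isolated and cytokine mRNA was analysed by RT-PCR: 94 °C 4 min, then 25−30 cycles of 94/55/72 °C for 30 s each, then 72 °C 5 min. Products were run on 2% agarose and stained with SYBR-Safe. Triplicate, representative of three experiments.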

The target of assay [5] is Transcription factor p65 (Mus musculus) (UniProt Q04207). Briefly: Inhibition of LPS-induced NF-kappaB p65 binding to DNA in mouse RAW264.7 cells at 10 to 40 uM after 1.5 hrs by spectrophotometry in presence of wild type oligonucleotide. In kind it is cell-based.
For assay [6], the system named is RAW264.7. In words: Antiinflammatory activity in mouse RAW264.7 cells assessed as inhibition LPS-induced TNF-alpha mRNA expression at 10 uM after 4 hrs by RT-PCR analysis relative to control. In kind it is functional. Put shortly: as §1
Assay [7] deals with RAW264.7. Briefly: Antiinflammatory activity in mouse RAW264.7 cells assessed as inhibition LPS-induced TNF-alpha protein expression at 40 uM after 4 hrs by Western blotting analysis relative to control. In kind it is functional.
Assay [8] deals with Transcription factor p65 (Mus musculus) (UniProt Q04207). In words: Inhibition of LPS-induced NFkappaB P65 protein nuclear translocation in mouse RAW264.7 cells at 40 uM after 30 mins by Western blotting analysis relative to control. In kind it is cell-based. An outline of the steps: (§2)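 Macrophages were exposed to compound for 30 min before LPS stimulation, with proteins extracted 30 min later. Nuclear extracts were prepared in Tris/KCl/NP-40 lysis buffer, then 420 mM NaCl buffer, and the cytosolic fraction was kept for IκB-α. Western blot on PVDF with ECL detection. Tests in triplicate; representative of three separate experiments.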
Background: A western blot detects proteins with antibodies after separation by electrophoresis.

Assay [9] concerns RAW264.7. In words: Antiinflammatory activity in mouse RAW264.7 cells assessed as inhibition LPS-induced IL-1beta protein expression after 4 hrs by Western blotting analysis. In kind it is functional, cell-based. Put shortly:
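RAW 264.7 cells stimulated with LPS (1 μg/mL) with or without compound for 4 h. Lysates were resolved by 6−15% SDS-PAGE and blotted to PVDF. Blocked in 5% milk/PBST, primary antibody overnight at 4 °C, secondary antibody 2 h, detected by ECL. Triplicate, representative of three experiments.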

Assay [10] addresses T1, Nuclear factor NF-kappa-B p105 subunit (Mus musculus) (UniProt P25799).
T1 sequence (whole entry): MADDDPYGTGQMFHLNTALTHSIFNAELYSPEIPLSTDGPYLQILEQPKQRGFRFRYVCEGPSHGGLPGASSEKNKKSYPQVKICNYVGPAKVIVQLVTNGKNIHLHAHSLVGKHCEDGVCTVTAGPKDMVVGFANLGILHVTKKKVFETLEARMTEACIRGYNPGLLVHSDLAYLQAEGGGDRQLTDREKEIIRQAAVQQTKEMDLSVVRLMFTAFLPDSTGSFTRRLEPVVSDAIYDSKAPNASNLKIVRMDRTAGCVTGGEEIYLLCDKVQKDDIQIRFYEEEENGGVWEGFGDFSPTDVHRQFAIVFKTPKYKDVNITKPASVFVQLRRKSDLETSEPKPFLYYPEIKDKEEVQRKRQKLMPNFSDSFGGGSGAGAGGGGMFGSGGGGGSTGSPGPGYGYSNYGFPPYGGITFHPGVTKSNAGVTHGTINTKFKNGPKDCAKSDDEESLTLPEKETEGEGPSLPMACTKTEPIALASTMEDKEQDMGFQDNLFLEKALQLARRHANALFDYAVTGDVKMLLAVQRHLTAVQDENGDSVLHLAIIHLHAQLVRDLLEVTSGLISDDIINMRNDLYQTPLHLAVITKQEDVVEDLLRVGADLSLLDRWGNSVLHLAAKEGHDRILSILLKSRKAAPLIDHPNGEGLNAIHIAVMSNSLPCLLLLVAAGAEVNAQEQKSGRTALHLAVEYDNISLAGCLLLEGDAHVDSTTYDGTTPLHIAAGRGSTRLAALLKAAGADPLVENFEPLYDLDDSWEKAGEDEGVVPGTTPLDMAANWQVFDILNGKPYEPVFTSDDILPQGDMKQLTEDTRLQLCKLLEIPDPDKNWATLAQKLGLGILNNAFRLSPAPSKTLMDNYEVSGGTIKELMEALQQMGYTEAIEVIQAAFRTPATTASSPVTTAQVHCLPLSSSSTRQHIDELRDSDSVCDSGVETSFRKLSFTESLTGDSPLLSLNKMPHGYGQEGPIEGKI
Briefly: Inhibition of LPS-induced NF-kappaB p50 binding to DNA in mouse RAW264.7 cells at 10 to 40 uM after 1.5 hrs by spectrophotometry in presence of wild type oligonucleotide. In kind it is cell-based.

Assay [11] deals with RAW264.7. In words: Inhibition of LPS-induced NFkappaB transcriptional activity in mouse RAW264.7 cells assessed as reduction of phosphorylated IkappaB-alpha level at 20 uM after 30 mins by Western blotting analysis relative to control. In kind it is cell-based. Put shortly: as §2
Assay [12] has as its system RAW264.7. Briefly: Antiinflammatory activity in mouse RAW264.7 cells assessed as inhibition of LPS-induced COX2 protein expression after 16 hrs by Western blotting analysis.
The subject of assay [13] is RAW264.7. Briefly: Antiinflammatory activity in mouse RAW264.7 cells assessed as inhibition LPS-induced TNF-alpha protein expression at 20 uM after 4 hrs by Western blotting analysis relative to control. In kind it is functional.
A further assay relates to Rattus norvegicus. In words: Antiinflammatory activity in rat paw edema model assessed as inhibition of carrageenan-induced iNOS protein expression in paw tissue at 20 mg/kg, po administered 30 mins prior to carrageenan challenge measured after 6 hrs by Western blotting analysis relative to vehicle-treated control. Also noted: dose 20 mg/kg. In kind it is functional, organism-based. An outline of the steps:
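SD rats received compound orally in 0.5% CMC-Na 30 min before subplantar injection of 0.1 mL 1% carrageenan in saline. Paws were removed at 6 h, homogenized, and iNOS, COX-2 and IL-1β were assessed by Western blot. Triplicate, representative of three experiments.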

Calls of active or inactive are those of the source. The calls are words filed in the database; no cut-off is given here.

Transcription factor p65 (Mus musculus), sequence (Q04207 whole entry): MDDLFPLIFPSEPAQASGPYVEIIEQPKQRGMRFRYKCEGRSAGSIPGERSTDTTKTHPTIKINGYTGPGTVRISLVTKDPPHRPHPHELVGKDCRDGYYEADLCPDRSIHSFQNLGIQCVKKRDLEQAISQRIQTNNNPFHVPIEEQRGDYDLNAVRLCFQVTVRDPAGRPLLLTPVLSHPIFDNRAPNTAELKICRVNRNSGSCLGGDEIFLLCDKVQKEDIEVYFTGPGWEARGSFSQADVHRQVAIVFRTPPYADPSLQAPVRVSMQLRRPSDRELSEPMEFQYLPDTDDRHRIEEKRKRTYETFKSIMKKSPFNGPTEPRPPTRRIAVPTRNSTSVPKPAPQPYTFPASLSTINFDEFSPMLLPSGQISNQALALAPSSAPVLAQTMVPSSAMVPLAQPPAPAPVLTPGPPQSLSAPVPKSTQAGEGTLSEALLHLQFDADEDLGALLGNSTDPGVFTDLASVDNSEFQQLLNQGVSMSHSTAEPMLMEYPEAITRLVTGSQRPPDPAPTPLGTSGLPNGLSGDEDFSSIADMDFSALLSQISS

`C=C1C(=O)O[C@@H]2[C@@H]3[C@@]4(C=C[C@@]3(C)[C@]3(C4)C(=O)O[C@@H]4[C@H]5C(C)=CC[C@H]5[C@](C)(O)C[C@H](OC(C)=O)[C@H]43)[C@](C)(O)CC[C@@H]12`: the inhibition result (in assay [1]; in the assay on RAW264.7 [4]; with RAW264.7 [6]; in the assay with Rattus norvegicus) was “Active” each time. The “fold change (FC)” value in the assay on RAW264.7 [2] worked out at 0.67; in the assay on RAW264.7 [4], 0.26; in the assay with RAW264.7 [6], 0.66; with RAW264.7 [7] it was 0.56; in assay [8], 0.49; in the assay with RAW264.7 [11], 0.55. In addition, the “fold change (FC)” value with RAW264.7 [13] was determined as 0.76. In addition, in the assay on RAW264.7 [3], the “inhibition (INH)” value came out at 98%. Besides, the inhibition entry in assay [5] and in assay [10] was “inactive” throughout. In addition, the inhibition result in the assay with RAW264.7 [9] and in the assay with RAW264.7 [12] was “Dose-dependent effect” throughout.
